Experimental data taken from the RNAGym collection of RNA variant scans (doi:10.1126/science.aae0568).
This sample holds only a part of the variants without activity.

B1: tRNA (parent)
chain: GUUCCGUUGGCGUAAUGGUAACGCGUCUCCCUCCUAAGGAGAAGACUGCGGGUUCGAGUCCCGUACGGAACG

Variants of: B1
Test: yeast fitness relative to wild type (ratio to wild type); higher = fitter; tRNA-Arg(CCU), competitive growth, 37 C, YPD
Procedure, shortened: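 A pool of Saccharomyces cerevisiae strains, each with a tRNA-Arg(CCU) gene variant at the native genomic locus, was competed in YPD at 37°C for 24 hours across six parallel replicates. The variants had been chemically synthesised at a 3% per-site mutation rate over 69 sites, and gene amplicons before and after competition were read by 100-nucleotide paired-end sequencing. Darwinian fitness relative to wild type rested on changes in genotype frequencies. Genotypes required ≥ 100 starting reads, and estimates < 0.5 were set to 0.5.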

Point of comparison: C5G G48C A69U, yeast fitness 0.587. Against it:
- C5G C34G C61A — lower, ≤ 0.5
- C5G C31U A36C G38A — lower, 0.557
- C5G G48C C49U U54G C55U C66A — higher, 0.604
- C5G G17A C46G — lower, 0.538
- C5G G12A C49G G68C — lower, ≤ 0.5
- C5G C29U A43C — lower, 0.537
- C5G C27G C55G — lower, ≤ 0.5
- C5G C11G A21C G67C — lower, ≤ 0.5
- C5G G51C A65C — lower, ≤ 0.5
- C5G C11A A15G G18A C30G — the same, 0.587
- C5G U13C U35C — lower, ≤ 0.5
- C5G U13A C22G C29G A40U — lower, 0.556
- C5G G41C C61U — lower, ≤ 0.5
- C5G C30G C66A — lower, ≤ 0.5
- C5G C27U C34A G51A — lower, ≤ 0.5
- C5G C55A C62U — lower, 0.546
- C5G U13G A20U A37G — lower, 0.514
- C5G C24G C30G C31U U35A A36U G44A G63C — higher, 0.966
- C5G A65U G67C — lower, 0.569
- C5G G9C A65U — lower, 0.555
- C5G U8C C11A U26C U35C G50C G52A — higher, 0.634
- C5G C22A G25A A37U — higher, 0.596
- C5G G9A C27G — lower, 0.544
- C5G C11U — higher, 0.886
- C5G C11G — higher, 0.614
- C5G C34A C49U — lower, ≤ 0.5
- C5G C55U — higher, 0.791
- C5G C24U A43U C55U G68C — lower, ≤ 0.5
- C5G G25C C46G U64G — lower, ≤ 0.5
- C5G C22A U26C C33G U64A G67C — lower, 0.544
- C5G U7A A20C G68C — lower, ≤ 0.5
- C5G U13G A14U G48C — lower, ≤ 0.5
- C5G C66A A69G A70C — lower, ≤ 0.5
- C5G U13A C22G U59A — lower, ≤ 0.5
- C5G A45U G68C — lower, ≤ 0.5
- C5G C29G C66A — lower, ≤ 0.5
- C5G U8C A15G C29A G39A — lower, ≤ 0.5
- C5G C11A C46G — higher, 0.639
- C5G G10C U13G A37C G56A A65U — higher, 0.64
- C5G G17C G63A A65G — lower, ≤ 0.5
- C5G G9C A40U C66G — lower, ≤ 0.5
- C5G G56A — higher, 0.975
- C5G C31U G52A — higher, 0.612
- C5G C31U C49G — lower, 0.576
- C5G G18A C55A — lower, ≤ 0.5
- C5G G48A C49U — higher, 0.933
- C5G C27U — higher, 0.651
- C5G C27A — higher, 0.709
- C5G G10C C29A — lower, ≤ 0.5
- C5G C49G U53A — lower, ≤ 0.5
- C5G C11G A14U A15U C61U G68C — lower, ≤ 0.5
- C5G U13C C24U — lower, ≤ 0.5
- C5G U13C A21C A70C — lower, ≤ 0.5
- C5G U13C C22G C33A — higher, 0.635
- C5G C33A A37C C61U C62A — lower, ≤ 0.5
- C5G C55G A65C — lower, 0.531
- C5G C11G A40G C60G — higher, 0.588
- C5G C11G A20C C33U C34U C61G — lower, 0.529
- C5G G6A C29G — lower, 0.533
- C5G G51A G68A — lower, ≤ 0.5
- C5G U7A A20G U47G G50C G51C — lower, ≤ 0.5
- C5G G25A A70C — higher, 0.758
- C5G C11G U35C — higher, 0.643
- C5G U13C G58C — higher, 0.74
- C5G G39A C49G C55U A57U — lower, ≤ 0.5
- C5G C27U G41C — lower, ≤ 0.5
- C5G C22G A36C — lower, ≤ 0.5
- C5G C49G — higher, 0.84
- C5G C49A — higher, 0.624
- C5G C27U G44C G48C — lower, ≤ 0.5
- C5G C22G C62A — lower, 0.509
- C5G U13G A20U — lower, ≤ 0.5
- C5G C22U A36C A42G — lower, ≤ 0.5
- C5G C61A G63C — lower, ≤ 0.5
- C5G C11A A40U U64C — lower, 0.536
- C5G G48A C62G A69U — higher, 0.768
- C5G C22G G39C A57U — higher, 0.723
- C5G U7C U54A C61U — lower, 0.557
- C5G G17C A43U A69C — higher, 0.596
- C5G C46U U53A — lower, 0.529
- C5G C11G A14U A15U A65G — lower, ≤ 0.5
- C5G G12A — higher, 0.932
- C5G C62G A65U — lower, ≤ 0.5
- C5G A70C — higher, 0.905
- C5G A70U — higher, 0.812
- C5G C31A A45U — lower, 0.584
- C5G C27G C29U A45G C49A C66U — lower, ≤ 0.5
- C5G C31U U32C — higher, 0.659
- C5G C24G C27G C60U — higher, 0.627
- C5G G10A C33U A65C G68C — lower, 0.55
- C5G C24U A45G — higher, 0.799
- C5G C22A U26C C33G — lower, 0.564
- C5G C30U A40G C55U — lower, ≤ 0.5
- C5G G12C A45C C46U C55U C62U — lower, ≤ 0.5
- C5G C34A G39C G52A G58A — lower, 0.532
- C5G C30U A36U G51C — lower, ≤ 0.5
- C5G G10C U35G G50A C55U A69C — higher, 0.607
- C5G G44A C55G — lower, 0.527
- C5G G39A A70G — higher, 0.617
- C5G C49A G63A — lower, ≤ 0.5
- C5G G6A C29U C33G G38A U59G — lower, 0.562
- C5G C11U G25C — lower, 0.571
- C5G G44C C55A — lower, ≤ 0.5
- C5G C22U C62A A65C — lower, ≤ 0.5
- C5G G25A G48A C61G — lower, ≤ 0.5
- C5G C29U G44C — lower, ≤ 0.5
- C5G G25A A69U — higher, 0.75
- C5G U7G U32C — higher, 0.604
- C5G C49A U64C — higher, 0.621
- C5G G18C U26C U28A — lower, ≤ 0.5
- C5G G23A A43U A65G G68A — lower, ≤ 0.5
- C5G C33G A40U A65C — lower, ≤ 0.5
- C5G U8C A20G A43U G51A A65C — lower, ≤ 0.5
- C5G G39A — higher, 0.725
- C5G C30G G67A A70U — lower, ≤ 0.5
- C5G G23C A36C — lower, ≤ 0.5
- C5G C11A U19C A20C C33A C61G C66U A69U — lower, ≤ 0.5
- C5G G6A U26C G52A — higher, 0.619
- C5G C61U A69C — lower, ≤ 0.5
- C5G C61U A69U — higher, 0.775
- C5G C27G U32C C33U G56A A69U — lower, ≤ 0.5
- C5G U7G C33G A70U — lower, ≤ 0.5
- C5G G51C C61G C66U — lower, ≤ 0.5
- C5G U7C G56A A57U C62G — lower, ≤ 0.5
- C5G C29A G58C U64G — lower, 0.545
- C5G C11U C34A U47A — lower, 0.528
- C5G U13C A21C G68U — lower, ≤ 0.5
- C5G C30G C61G — lower, ≤ 0.5
- C5G C29A U53C C62A G67A — lower, ≤ 0.5
- C5G G17C G25A A40C U59A — lower, 0.54
- C5G C30A — higher, 0.736
- C5G G17C A45G C46U — lower, ≤ 0.5
- C5G G44C C49U U59G — lower, ≤ 0.5
- C5G U7A A42C — lower, ≤ 0.5
- C5G G25A C61G — lower, 0.564
- C5G C22U A37G G50C — lower, ≤ 0.5
- C5G C66G — higher, 0.781
- C5G G25C C49U — higher, 0.689
- C5G C24G C49U G58A G63A — lower, ≤ 0.5
- C5G C66A A69U — lower, 0.574
- C5G A65C G68A — higher, 0.671
- C5G C29U A37G A65G — lower, ≤ 0.5
- C5G C29U A37U G38C — lower, ≤ 0.5
- C5G G9C A43G — higher, 0.667
- C5G C29A G52A — higher, 0.695
- C5G C61G A69G — lower, ≤ 0.5
- C5G C11G A15C A45U C49U — lower, ≤ 0.5
- C5G C22G A45G A65U — lower, ≤ 0.5
- C5G C11A A14G G25C C29G G56C A57C — lower, ≤ 0.5
- C5G G9C A42G — lower, ≤ 0.5
- C5G G6A G50C — higher, 0.608
- C5G C11A A20G U28C C33U A70C — lower, ≤ 0.5
- C5G C29A C31A — higher, 0.714
- C5G C24G C34G C46U C61A A70U — lower, ≤ 0.5
- C5G G68U — higher, 0.678
- C5G C30U C31G — higher, 0.79
- C5G C29U A40G A57G — lower, ≤ 0.5
- C5G G63A A69C — higher, 0.614
- C5G C27A C49A — lower, ≤ 0.5
- C5G U7C G52A — lower, ≤ 0.5
- C5G C27U G41C A57C — lower, 0.565
- C5G C30G G38C G56C — higher, 0.621
- C5G C22U U28G — lower, ≤ 0.5
- C5G C55U A69U — lower, ≤ 0.5
- C5G C30U C31G C46U — lower, ≤ 0.5
- C5G A65G A69U — higher, 0.71
